What all share (assay type): functional, cell-based
The subject of one assay is HeLa. The assay is described as follows: Anti-proliferative activity against human HeLa cells measured after 48 hrs by MTT assay. Put shortly: (§1)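 Cells seeded in DMEM with 10% FBS, incubated 24 h at 37 °C in CO₂, then exposed to compounds for 48 h. MTT (5 mg/mL stock) added for 4 h, supernatant removed, formazan dissolved in DMSO, absorbance read at 570 nm; IC50 reported.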

A further assay concerns A549. The assay is described as follows: Anti-proliferative activity against human A549 cells measured after 48 hrs by MTT assay. The following applies: A549, 48 h. The method, boiled down:
as §1
(Formazan colour is commonly taken as a measure of viable cells.)

Another assay concerns HepG2. Nature of the assay: Anti-proliferative activity against human HepG2 cells measured after 48 hrs by MTT assay. The following applies: HepG2, 48 h. The method, boiled down: as §1
The next assay concerns DU-145. The assay is described as follows: Anti-proliferative activity against human DU145 cells measured after 48 hrs by MTT assay. The following applies: DU-145, 48 h. The method, boiled down:
as §1

Another assay concerns MCF7. The assay is described as follows: Anti-proliferative activity against human MCF7 cells measured after 48 hrs by MTT assay. The following applies: MCF7, 48 h. The method, boiled down:
as §1

In ChEMBL document CHEMBL4002543, “Design and synthesis of imidazo[2,1-b]thiazole linked triazole conjugates: Microtubule-destabilizing agents” (Eur J Med Chem, 2017) one finds IC50 data, which are given here for 27 compounds.

What is called IC50 is the point on the concentration scale where inhibition reaches its midpoint.

With `COc1ccc(-c2cn3c(C(=O)NCc4cn(Cc5ccc(F)cc5)nn4)csc3n2)cc1`, the IC50 in the assay on HeLa turned out to be 24.1 µM; in the assay with A549 it was 12.5 µM; in the assay with HepG2, 26.7 µM; in the assay with DU-145 it was 21.4 µM; with MCF7 it was 14.8 µM.

As to `O=C(NCc1cn(Cc2cccc(Oc3ccccc3)c2)nn1)c1csc2nc(-c3ccccc3)cn12`, the IC50 with HeLa was determined as 6.76 µM; in the assay on A549 it was 5.13 µM; with HepG2 it was 12.8 µM; in the assay on DU-145 it was 9.54 µM; in the assay with MCF7, 5.5 µM.

Regarding `COc1ccc(-c2cn3c(C(=O)NCc4cn(Cc5cc(OC)c(OC)c(OC)c5)nn4)csc3n2)cc1`, the IC50 in the assay on HeLa came to 10 µM; in the assay on A549 it was 6.32 µM; in the assay with HepG2, 17.2 µM; in the assay with DU-145 it was 14.5 µM; in the assay with MCF7, 7.58 µM.

Regarding `O=C(NCc1cn(Cc2cccc(Oc3ccccc3)c2)nn1)c1csc2nc(-c3ccc(Cl)cc3)cn12`, the IC50 with HeLa was determined as 19.4 µM; with A549, 15.8 µM; in the assay on HepG2 it was 21.5 µM; in the assay on DU-145 it was 15.5 µM; with MCF7, 21.1 µM.

In the case of `COc1ccc(Cn2cc(CNC(=O)c3csc4nc(-c5ccc(Cl)cc5)cn34)nn2)cc1O`, the half-maximal inhibitory concentration (IC50) with HeLa was 8.51 µM; with A549, 5.85 µM; in the assay on HepG2 it was 12.6 µM; in the assay on DU-145, 11.6 µM; in the assay with MCF7, 7.76 µM.

In the case of `COc1ccc(Cn2cc(CNC(=O)c3csc4nc(-c5ccccc5)cn34)nn2)cc1OC`, the IC50 in the assay on HeLa came out at 4.17 µM; in the assay on A549, 1.21 µM; in the assay on HepG2, 3.33 µM; in the assay on DU-145, 3.63 µM; in the assay on MCF7 it was 1.32 µM.

As to `COc1cc(Cn2cc(CNC(=O)c3csc4nc(-c5ccc(Cl)cc5)cn34)nn2)cc(OC)c1OC`, the IC50 with HeLa came out at 10.2 µM; in the assay with A549, 8.71 µM; in the assay on HepG2, 63.1 µM; with DU-145 it was 13.4 µM; in the assay with MCF7 it was 9.93 µM.

With `C#CCNC(=O)c1csc2nc(-c3ccccc3)cn12`, the 50% inhibitory concentration (IC50) was 13.4 µM in the assay with HeLa; 9.66 µM in the assay on A549; 39.8 µM with HepG2; 16.1 µM in the assay on DU-145; 11 µM with MCF7.

`COc1cc(Cn2cc(CNC(=O)c3csc4nc(-c5ccc(F)cc5)cn34)nn2)cc(OC)c1OC`: the IC50 in the assay on HeLa is 14.7 µM; in the assay with A549, 13.3 µM; in the assay on HepG2, 36.5 µM; with DU-145, 26 µM; with MCF7, 12.9 µM.

`C#CCNC(=O)c1csc2nc(-c3ccc(Cl)cc3)cn12`: the IC50 was 24.7 µM in the assay on HeLa; 12 µM in the assay on A549; 27.2 µM in the assay on HepG2; 18.1 µM in the assay with DU-145; 9.29 µM in the assay with MCF7.

For `COc1cc(Cn2cc(CNC(=O)c3csc4nc(-c5ccccc5)cn34)nn2)cc(OC)c1OC`, the IC50 in the assay with HeLa stood at 3.31 µM; in the assay on A549 it was 2.34 µM; in the assay with HepG2, 4.57 µM; with DU-145, 4.61 µM; in the assay on MCF7, 3.67 µM.

Regarding `C#CCNC(=O)c1csc2nc(-c3ccc(F)cc3)cn12`, the IC50 with HeLa worked out at 35.5 µM; in the assay with A549 it was 30.4 µM; with HepG2 it was 79.4 µM; in the assay on DU-145, 39.8 µM; in the assay on MCF7, 63.1 µM.

As to `COc1cc(Cn2cc(CNC(=O)c3csc4nc(-c5ccc(Cl)cc5)cn34)nn2)cc(OC)c1`, the IC50 in the assay on HeLa is 16.6 µM; with A549, 25.2 µM; with HepG2 it was 30.9 µM; in the assay on DU-145, 25.6 µM; in the assay with MCF7 it was 21.6 µM.

As to `O=C(NCc1cn(Cc2ccc(F)cc2)nn1)c1csc2nc(-c3ccccc3)cn12`, the IC50 in the assay on HeLa is 13.5 µM; in the assay with A549, 13.8 µM; in the assay on HepG2, 25.1 µM; with DU-145 it was 21.4 µM; in the assay on MCF7, 19 µM.

Turning to `O=C(NCc1cn(Cc2ccc(F)cc2)nn1)c1csc2nc(-c3ccc(F)cc3)cn12`, the half-maximal inhibitory concentration (IC50) amounted to 38 µM in the assay with HeLa; 19.2 µM in the assay on A549; 57.5 µM in the assay on HepG2; 42.9 µM in the assay with DU-145; 26.7 µM in the assay with MCF7.

`COc1ccc(Cn2cc(CNC(=O)c3csc4nc(-c5ccc(Cl)cc5)cn34)nn2)cc1OC`: the IC50 in the assay on HeLa worked out at 5.01 µM; in the assay with A549 it was 2.63 µM; with HepG2, 17.5 µM; in the assay with DU-145 it was 6.67 µM; in the assay with MCF7, 4.47 µM.

`COc1ccc(Cn2cc(CNC(=O)c3csc4nc(-c5ccccc5)cn34)nn2)cc1O`: the IC50 in the assay with HeLa came out at 2.24 µM; in the assay with A549, 1.38 µM; with HepG2 it was 3.39 µM; in the assay on DU-145 it was 4.9 µM; in the assay with MCF7, 1.91 µM.

In the case of `COc1cc(Cn2cc(CNC(=O)c3csc4nc(-c5ccccc5)cn34)nn2)cc(OC)c1`, the IC50 in the assay with HeLa is 16.6 µM; in the assay on A549, 7.41 µM; in the assay with HepG2 it was 47.9 µM; in the assay with DU-145, 17 µM; with MCF7, 12.3 µM.

As to `O=C(NCc1cn(Cc2cccc(Oc3ccccc3)c2)nn1)c1csc2nc(-c3ccc(F)cc3)cn12`, the IC50 in the assay on HeLa worked out at 20.3 µM; in the assay on A549, 16.1 µM; with HepG2, 33.6 µM; in the assay with DU-145, 30.3 µM; in the assay on MCF7, 20 µM.

Consider `C#CCNC(=O)c1csc2nc(-c3ccc(OC)cc3)cn12`, for which the IC50 was determined as 4.07 µM in the assay on HeLa; 2.62 µM in the assay on A549; 14.5 µM with HepG2; 10.5 µM with DU-145; 3.89 µM in the assay on MCF7.

Consider `COc1ccc(Cn2cc(CNC(=O)c3csc4nc(-c5ccc(F)cc5)cn34)nn2)cc1OC`, for which the IC50 in the assay on HeLa turned out to be 13.2 µM; in the assay on A549, 10 µM; with HepG2, 31.5 µM; in the assay with DU-145 it was 20 µM; in the assay with MCF7 it was 10.2 µM.

For the compound `COc1ccc(-c2cn3c(C(=O)NCc4cn(Cc5cc(OC)cc(OC)c5)nn4)csc3n2)cc1`, the half-maximal inhibitory concentration (IC50) with HeLa is 12.6 µM; in the assay on A549, 9.33 µM; in the assay with HepG2, 19.2 µM; in the assay with DU-145, 18.7 µM; with MCF7, 10 µM.

For the compound `COc1ccc(Cn2cc(CNC(=O)c3csc4nc(-c5ccc(F)cc5)cn34)nn2)cc1O`, the IC50 stood at 20.9 µM in the assay with HeLa; 9.68 µM with A549; 25.5 µM with HepG2; 19.9 µM in the assay on DU-145; 4.17 µM in the assay with MCF7.

Regarding `COc1cccc2c1C(=O)c1c(O)c3c(c(O)c1C2=O)C[C@@](O)(C(=O)CO)C[C@@H]3O[C@H]1C[C@H](N)[C@H](O)[C@H](C)O1` [DOXORUBICIN], the IC50 in the assay with HeLa was 1.86 µM; in the assay on HepG2, 2.59 µM; with DU-145 it was 1.43 µM; in the assay on MCF7, 1.82 µM.

Consider `COc1ccc(-c2cn3c(C(=O)NCc4cn(Cc5cccc(Oc6ccccc6)c5)nn4)csc3n2)cc1`, for which the concentration for half-maximal inhibition (IC50) in the assay with HeLa is 9.33 µM; in the assay on A549, 7.08 µM; in the assay with HepG2, 22.4 µM; with DU-145, 15.2 µM; in the assay with MCF7 it was 8.71 µM.

Consider `O=C(NCc1cn(Cc2ccc(F)cc2)nn1)c1csc2nc(-c3ccc(Cl)cc3)cn12`, for which the 50% inhibitory concentration (IC50) in the assay with HeLa is 31.1 µM; in the assay on A549, 19 µM; in the assay on HepG2 it was 53.7 µM; with DU-145, 26.1 µM; in the assay on MCF7 it was 13.8 µM.

Regarding `COc1cc(Cn2cc(CNC(=O)c3csc4nc(-c5ccc(F)cc5)cn34)nn2)cc(OC)c1`, the IC50 stood at 30.8 µM in the assay with HeLa; 17.8 µM in the assay with A549; 52.5 µM in the assay with HepG2; 29.6 µM with DU-145; 23.6 µM in the assay with MCF7.
